Bioassay records (PubChem)
SUMO HTRF inh: SUMOylation inhibition; P63279; HTRF SUMOylation assay, SAE1/SAE2 + UBC9, in vitro; inhibition, % at 35 µM; actives 0.36% (n = 290,000); AID 2006; in the data active means inhibition above about 50%, passing the limit was not always enough
Rpn11 inh: Rpn11 (human) deubiquitinase inhibition | O00487 | human 26S proteasome, Ub4-pepOG fluorescence polarization; 20S core pre-blocked with epoxomicin | calls only at 20 µM | actives 0.59% (n = 360,000) | AID 588493;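 active means inhibition at 20 µM, scaled to each plate's controls, above about 33%, limit read from the data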
TPT1 inhibitor: blocks Candida albicans tRNA 2'-phosphotransferase. recombinant caTPT1, FP RNA substrate dephosphorylation. AID 1962. actives 0.81% (n = 300,000). inhibition, % at 5 µM;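 active means inhibition above the mean of all tested compounds plus 3 SD, set per screening campaign, cut at about 24% in these data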;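 further: plate controls were DMSO alone for no effect and ferristatin control at 100 nM for full effect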
HNF4A DNA FP: change in binding of human HNF4 alpha to DNA | HNF4a-FITC DNA binding, fluorescence polarization, 1 h | activity change, % at 10 µM | actives 0.3% (n = 360,000); in the data active means activity change above about 30%, passing the limit was not always enough
Target sequence (P41235 whole entry, looked up): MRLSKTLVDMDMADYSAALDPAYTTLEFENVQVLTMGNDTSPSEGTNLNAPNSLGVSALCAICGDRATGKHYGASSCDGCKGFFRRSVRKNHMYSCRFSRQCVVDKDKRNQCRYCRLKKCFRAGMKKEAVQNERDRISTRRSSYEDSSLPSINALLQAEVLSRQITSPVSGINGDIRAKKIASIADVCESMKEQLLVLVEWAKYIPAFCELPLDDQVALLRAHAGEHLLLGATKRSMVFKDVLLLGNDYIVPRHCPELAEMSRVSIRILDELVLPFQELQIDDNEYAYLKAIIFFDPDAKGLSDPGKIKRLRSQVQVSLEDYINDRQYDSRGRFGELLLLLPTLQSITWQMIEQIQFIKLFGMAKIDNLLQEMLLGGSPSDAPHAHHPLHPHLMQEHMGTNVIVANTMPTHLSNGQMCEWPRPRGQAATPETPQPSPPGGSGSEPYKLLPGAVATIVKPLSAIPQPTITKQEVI
CSN deneddyl inh: blocks human CSN-mediated cullin deneddylation; Purified CSN, SCF-Nedd8-OG deneddylation, fluorescence polarization; actives 0.38% (n = 360,000); inhibition, % at 12.5 µM; Q92905;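 active means pattern-corrected inhibition above about 35%, with an unprinted fluorescence ratio check between 0.5 and 1.5, limit read from the data, passing the limit was not always enough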;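 further: 0% = enzyme with substrate and 100% = substrate without enzyme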
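assay system = purified human Csn5 enzyme expressed in HEK293T cells | amount = 0.24 nM enzyme | buffer or medium = Tris/NaCl/DTT buffer, pH 7.5 | reagent = 10 nM SCFSkp2-Nedd8OG | compound = one concentration, 12.5 µM, 0.25% DMSO | times = 90 min reaction at room temperature | signal = FP | read-out basis = % inhibition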
SENP1 inh: blocks the human SENP1 SUMO protease catalytic domain | recombinant SENP1 catalytic domain, CyPet-SUMO1-YPet FRET cleavage | AID 624204 | inhibition, % at 10 µM | Q9P0U3 | actives 0.21% (n = 360,000);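 active means inhibition at least 30% at 10 µM, raw YFP signal under a set limit, fluorescence ratio 0.5 to 1.5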;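 further: 0% = enzyme with DMSO and 100% = no enzyme wells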
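System: Recombinant human SENP1 catalytic domain, His6-tagged | Incubation: Enzyme reaction for 50 min at room temperature, dark | Medium: Tris pH 8 with BME, BSA, NP40 and catalase | Also added: 25 nM SUMO1 FRET substrate | Compound: 10 µM single point, 0.5% DMSO | Measured by: FRET fluorescence in CFP and YFP emission channels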
SENP1 conf: SENP1 (human) inhibition, single concentration confirmation; recombinant SENP1, CyPet-SUMO1-YPet FRET cleavage; shares compounds with SENP1 inh; actives 34% (n = 520); inhibition, % at 10 µM; in the data active means inhibition mostly above about 35%, no sharp cut-off; inactive means mostly below about 32%;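 further: 0% = enzyme with DMSO and 100% = no enzyme control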
SENP1 kinetic: SENP1 (human) inhibition, kinetic confirmation | actives 26% (n = 520) | recombinant SENP1, CyPet-SUMO1-YPet FRET kinetic cleavage | shares compounds with SENP1 inh | inhibition, % at 10 µM; in the data active means inhibition mostly above about 32%, no sharp cut-off; inactive means mostly below about 29%;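 further: 0% = DMSO with enzyme and 100% = no enzyme substrate only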
Starred values were filed as active, the others as inactive; i = inactive; nt = no result shown. Sampled rows, rich in hits. Any-hit rate of the full collection: about 1.8%.

SMILES | SUMO HTRF inh | Rpn11 inh | TPT1 inhibitor | HNF4A DNA FP | CSN deneddyl inh | SENP1 inh | SENP1 conf | SENP1 kinetic
O=C(NCCN1CCOCC1)c1cccc2c1C(=O)c1ccc(N3CCCC3)cc1S2(=O)=O | nt | nt | nt | 68 | 35 | 22 | nt | nt
Cc1ccc(N(CC(=O)N/N=C/c2ccc(OC3CSC3)cc2)S(=O)(=O)c2ccccc2)cc1 | -6 | i | 3 | 0 | 0 | 2 | nt | nt
Cc1cc(SCC(=O)O)nc2ccccc12 | -11 | i | 2 | -1 | -3 | 2 | nt | nt
CC1=CC(=O)C=C/C1=C(/c1ccc(O)cc1C)c1ccccc1S(=O)(=O)O | nt | i | nt | 3 | 3 | 36* | 18 | 16
COc1ccccc1-n1cc(-c2ccc([N+](=O)[O-])cc2)[nH]c1=S | 18 | i | 2 | 2 | -1 | 43* | 11 | 5
CCC(C)(C)n1nnnc1CN1CCN(c2nc3cc(OC)ccc3cc2C#N)CC1 | -15 | i | -4 | 1 | 4 | -15 | nt | nt
CNc1nc(-c2ccc([N+](=O)[O-])cc2)cs1 | -14 | i | -1 | -1 | -4 | 44* | 13 | 12
Cc1ccc(NC(=O)c2ccc(NCCCN3CCOCC3)c([N+](=O)[O-])c2)cc1Cl | 10 | i | -2 | 3 | -16 | 4 | nt | nt
O=C(C[n+]1cccc2ccccc21)c1ccc(Cl)cc1 | -1 | nt | 13 | -3 | 6 | 43* | 4 | 6
CCSc1ccccc1C(=O)n1nnc2ccccc21 | 9 | i | -1 | 2 | 2 | 0 | nt | nt
COC(=O)c1ccc(NC(=O)CCN2C(=O)C3C4CCC(C4)C3C2=O)cc1 (stereo not given) | 15 | i | -1 | 3 | -7 | 1 | nt | nt
Cc1ccc(-n2cc(-c3ccc([N+](=O)[O-])cc3)[nH]c2=S)c(C)c1 | -26 | i | 8 | 2 | -2 | 63* | 42* | 33*
N#C/C(=C\c1ccco1)c1nc2ccccc2s1 | 22 | i | 10 | 7 | 1 | -36 | nt | nt
COc1cccc(NC(=S)N/N=C2\CC(C)(C)Oc3ccc(O)cc32)c1 | -5 | i | -1 | -2 | 0 | -16 | nt | nt
O=C(NC(Cc1ccccc1)C(=O)O)/C(=C\c1ccc([N+](=O)[O-])cc1)NC(=O)c1ccco1 (stereo not given) | 19 | i | 5 | 3 | 1 | 33* | 2 | 4
Cc1ccc(C)c(NC(=O)COC(=O)c2ccc3ccccc3n2)c1 | nt | nt | nt | 10 | 16 | 38* | 22 | 18
O=C(Nc1ccc(Cl)cc1)c1ccc2c(c1)S(=O)(=O)c1ccccc1C2=O | nt | i | -2 | -3 | -1 | 33* | -22 | -15
O=C1CCCC2=C1Sc1ccc(Cl)cc1N2 | 8 | i | -10 | 2 | 76 | 72* | 93* | 50*
O=c1c2ccccc2oc2ccc(NCCCN3CCOCC3)cc12 | 7 | i | -6 | 1 | -1 | 25 | nt | nt
OCC(O)/C=N/Nc1nc(Nc2ccccc2)nc(Nc2ccccc2)n1 (stereo not given) | 24 | i | -2 | 0 | 3 | 3 | nt | nt
Oc1ccc(Cl)cc1C1=Nc2ccccc2N=C(c2ccco2)C1 | 3 | i | 6 | 21 | 14 | 67* | 64* | 52*
COc1ccc(C(C#N)=Cc2ccc(OC)c(OC)c2)cc1 | nt | i | nt | -1 | 2 | 1 | nt | nt
Fc1ccc(C2=CC(c3cccs3)n3nnnc3N2)cc1 (stereo not given) | 8 | i | 1 | -2 | 1 | 33* | 10 | 11
COc1ccc2cc3cc(C(=O)NC(C)C)oc3nc2c1 | 33 | i | -2 | -1 | -1 | -3 | nt | nt
CCOc1ccc(N2C(=O)C(Cl)=C(Nc3ccccc3O)C2=O)cc1 | -5 | nt | 21 | 9 | 16 | 36* | 28 | 14
CSc1nnc2c(n1)OC(C)N(C(=O)c1ccccc1)c1ccccc1-2 (stereo not given) | 33 | i | 1 | -7 | 1 | 30* | 33 | 34*
Cc1nc2ccc(S(=O)(=O)N(C)CC(=O)NCc3ccc(N(C)C)cc3)cc2s1 | nt | nt | 23 | 20 | 9 | 56* | 15 | 15
